According to ChEMBL document CHEMBL1145905, “Design and synthesis of novel dimeric morphinan ligands for kappa and micro opioid receptors” (J Med Chem, 2003):
Active and inactive are the calls of the source. The calls are words filed in the database; no cut-off is given here.

Tests used:
[1] = target: T1, Kappa-type opioid receptor (Homo sapiens, UniProt P41145); assay: Inhibitory activity against Opioid receptor kappa 1 in chinese Hamster Ovary (CHO) cell membranes was determined using [3H]U-69593 radioligand
Mu-type opioid receptor [2] = target: T2, Mu-type opioid receptor (Homo sapiens, UniProt P35372); assay: Inhibitory activity against Opioid receptor mu 1 in chinese Hamster Ovary (CHO) cells membranes was determined using [3H]-DAMGO radioligand; format: cell-based
[3] = target: Delta-type opioid receptor (Homo sapiens, UniProt P41143); assay: Inhibitory activity against Opioid receptor delta 1 in chinese Hamster Ovary (CHO) cell membranes was determined using [3H]naltrindole radioligand
[4] = target: Opioid receptors; delta & kappa (Homo sapiens) (UniProt P41145+P41143); assay: Selective inhibitory activity was determined against kappa & delta opioid receptor in chinese Hamster Ovary (CHO) cell membranes
[5] = target: Opioid receptors; mu & kappa (Homo sapiens) (UniProt P41145+P35372); assay: Selective inhibitory activity was determined against kappa & mu opioid receptor in chinese Hamster Ovary (CHO) cell membranes
[6] = target: T1, Kappa-type opioid receptor; assay: Maximal percent inhibitory activity in stimulating [35S]-GTP-gamma S binding mediated by the Opioid receptor kappa 1 in chinese Hamster Ovary (CHO) cell membranes; No Effect; format: functional
Procedure, shortened: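 Antagonist mode: human κ-CHO membranes (15 μg protein) with 100 nM U50,488 plus varying compound concentrations, 3 μM GDP, […] [35S]GTPγS, 60 min at 30 °C, pH 7.4 buffer with Mg2+/NaCl/EGTA; filtration, counting.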

Mu-type opioid receptor [7] = target: T2, Mu-type opioid receptor; assay: Percent maximal stimulation in [35S]-GTP-gamma S binding assay mediated by the Opioid receptor mu 1 in chinese Hamster Ovary (CHO)membranes
[8] = target: T1, Kappa-type opioid receptor; assay: Percent maximal stimulation in [35S]-GTP-gamma S binding assay mediated by the Opioid receptor kappa 1 in chinese Hamster Ovary (CHO)membranes; format: functional
Mu-type opioid receptor [9] = target: T2, Mu-type opioid receptor; assay: Inhibitory activity was determined in stimulating [35S]-GTP-gamma S binding mediated by the Opioid receptor mu 1 in chinese Hamster Ovary (CHO)membranes
Mu-type opioid receptor [10] = target: T2, Mu-type opioid receptor; assay: Maximal percent inhibitory activity was determined in stimulating [35S]-GTP-gamma S binding mediated by the Opioid receptor mu 1 in chinese Hamster Ovary (CHO) cell membranes
Procedure, shortened: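 Antagonist mode: human μ-CHO membranes (7.5 μg protein) with 200 nM DAMGO plus varying compound concentrations, 3 μM GDP, […] [35S]GTPγS, 60 min at 30 °C, pH 7.4 buffer with Mg2+/NaCl/EGTA; filtration, counting.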

[11] = target: T1, Kappa-type opioid receptor; assay: Inhibitory activity in stimulating [35S]-GTP-gamma S binding mediated by the Opioid receptor kappa 1 in chinese Hamster Ovary (CHO) cell membranes was determined; format: functional
Mu-type opioid receptor [12] = target: T2, Mu-type opioid receptor

T2 sequence (P35372 whole entry): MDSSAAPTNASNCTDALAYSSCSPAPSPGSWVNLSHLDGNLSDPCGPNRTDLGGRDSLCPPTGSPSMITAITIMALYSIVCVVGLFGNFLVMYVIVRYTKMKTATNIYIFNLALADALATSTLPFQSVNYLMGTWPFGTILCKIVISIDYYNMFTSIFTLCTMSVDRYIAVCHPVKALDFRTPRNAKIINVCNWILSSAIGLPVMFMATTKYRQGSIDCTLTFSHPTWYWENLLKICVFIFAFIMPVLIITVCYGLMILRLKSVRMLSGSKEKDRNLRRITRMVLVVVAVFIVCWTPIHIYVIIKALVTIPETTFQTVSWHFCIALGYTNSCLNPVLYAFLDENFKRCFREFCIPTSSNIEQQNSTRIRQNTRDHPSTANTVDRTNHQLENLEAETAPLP
Chain of Opioid receptors; mu & kappa (Homo sapiens) (P35372 whole entry, looked up): as the sequence (P35372 whole entry) above
Chain of Opioid receptors; mu & kappa (Homo sapiens) (P41145 whole entry, looked up): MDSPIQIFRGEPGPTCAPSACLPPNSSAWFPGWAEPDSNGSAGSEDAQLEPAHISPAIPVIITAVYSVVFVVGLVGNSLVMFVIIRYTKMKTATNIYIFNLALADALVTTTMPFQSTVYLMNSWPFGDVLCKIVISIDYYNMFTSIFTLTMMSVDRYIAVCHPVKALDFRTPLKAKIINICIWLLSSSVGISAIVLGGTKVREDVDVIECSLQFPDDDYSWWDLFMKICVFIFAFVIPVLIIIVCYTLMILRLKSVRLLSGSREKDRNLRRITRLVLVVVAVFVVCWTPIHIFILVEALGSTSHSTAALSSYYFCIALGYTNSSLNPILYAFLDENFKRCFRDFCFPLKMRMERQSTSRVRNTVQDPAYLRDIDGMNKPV
Chain of Opioid receptors; delta & kappa (Homo sapiens) (P41143 whole entry, looked up): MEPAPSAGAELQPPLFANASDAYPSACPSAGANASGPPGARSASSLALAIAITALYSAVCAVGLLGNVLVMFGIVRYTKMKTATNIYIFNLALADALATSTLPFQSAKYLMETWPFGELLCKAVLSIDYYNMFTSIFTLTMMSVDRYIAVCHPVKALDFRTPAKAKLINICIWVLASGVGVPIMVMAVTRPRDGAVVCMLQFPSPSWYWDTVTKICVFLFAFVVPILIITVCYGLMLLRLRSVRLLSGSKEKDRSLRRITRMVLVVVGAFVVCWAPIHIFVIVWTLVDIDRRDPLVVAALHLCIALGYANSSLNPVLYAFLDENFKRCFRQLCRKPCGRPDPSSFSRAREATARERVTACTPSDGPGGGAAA
Chain of Opioid receptors; delta & kappa (Homo sapiens) (P41145 whole entry, looked up): as the sequence (P41145 whole entry, looked up) above
Chain of Delta-type opioid receptor (P41143 whole entry): as the sequence (P41143 whole entry, looked up) above
T1 sequence (P41145 whole entry): as the sequence (P41145 whole entry, looked up) above

Row | SMILES | Ki [1] [nM] | Ki (Mu-type opioid receptor [2]) [nM] | Ki [3] [nM] | Selectivity [4] | Selectivity [5] | NT [6] | Emax (Mu-type opioid receptor [7]) [%] | Emax [8] [%] | IC50 (Mu-type opioid receptor [9]) [nM] | Imax (Mu-type opioid receptor [10]) [%] | EC50 [11] [nM] | EC50 (Mu-type opioid receptor [12]) [nM] | NE [6]
1 | O=C(CCCC(=O)Oc1ccc2c(c1)[C@@]13CCCC[C@H]1[C@@H](C2)N(CC1CCC1)CC3)Oc1ccc2c(c1)[C@@]13CCCC[C@H]1[C@@H](C2)N(CC1CCC1)CC3 | 1.2 | 3.3 | 80 | 70 | 3 | – | – | – | – | – | – | – | –
2 | COC(=O)CCCCCCCCC(=O)Oc1ccc2c(c1)[C@@]13CCCC[C@H]1[C@@H](C2)N(CC1CCC1)CC3 | 0.07 | 0.23 | 44 | 630 | 3 | inactive | 60 | 90 | 130 | 50 | 5.7 | 8 | –
3 | Oc1ccc2c(c1)[C@@]13CCCC[C@H]1[C@@H](C2)N(CCCCCCN1CC[C@]24CCCC[C@H]2[C@H]1Cc1ccc(O)cc14)CC3 | 50 | 52 | 370 | 7 | 1 | – | – | – | – | – | – | – | –
4 | O=C(Oc1ccc2c(c1)[C@@]13CCCC[C@H]1[C@@H](C2)N(CC1CCC1)CC3)c1cccc(C(=O)Oc2ccc3c(c2)[C@@]24CCCC[C@H]2[C@@H](C3)N(CC2CCC2)CC4)c1 | 3.4 | 3.3 | 920 | 270 | 1 | – | – | – | – | – | – | – | –
5 | O=C(CCCCCCC(=O)Oc1ccc2c(c1)[C@@]13CCCC[C@H]1[C@@H](C2)N(CC1CCC1)CC3)Oc1ccc2c(c1)[C@@]13CCCC[C@H]1[C@@H](C2)N(CC1CCC1)CC3 | 0.65 | 0.89 | 24 | 37 | 1 | – | 60 | 80 | 90 | 100 | 11 | 10 | inactive
6 | c1cc2c(cc1OCCCCOc1ccc3c(c1)[C@@]14CCCC[C@H]1[C@@H](C3)N(CC1CCC1)CC4)[C@@]13CCCC[C@H]1[C@@H](C2)N(CC1CCC1)CC3 | 18 | 29 | 730 | 40 | 2 | – | – | – | – | – | – | – | –
7 | O=C(CCC(=O)Oc1ccc2c(c1)[C@@]13CCCC[C@H]1[C@@H](C2)N(CC1CC1)CC3)Oc1ccc2c(c1)[C@@]13CCCC[C@H]1[C@@H](C2)N(CC1CC1)CC3 | 0.1 | 0.14 | 3.8 | 40 | 1 | – | 10 | 70 | 1.8 | 60 | 3.3 | – | –
8 | O=C(CCCCCCCCCCC(=O)Oc1ccc2c(c1)[C@@]13CCCC[C@H]1[C@@H](C2)N(CC1CCC1)CC3)Oc1ccc2c(c1)[C@@]13CCCC[C@H]1[C@@H](C2)N(CC1CCC1)CC3 | 1.1 | 1.8 | 82 | 75 | 2 | – | 14 | 90 | 100 | 60 | 8.1 | – | inactive
9 | O=C(CCCCCCCC(=O)Oc1ccc2c(c1)[C@@]13CCCC[C@H]1[C@@H](C2)N(CC1CCC1)CC3)Oc1ccc2c(c1)[C@@]13CCCC[C@H]1[C@@H](C2)N(CC1CCC1)CC3 | 0.59 | 0.97 | 21 | 35 | 2 | – | 57 | 80 | 360 | 54 | 15 | 11 | inactive
10 | O=C(CCCCCCCCC(=O)Oc1ccc2c(c1)[C@@]13CCCC[C@H]1[C@@H](C2)N(CC1CC1)CC3)Oc1ccc2c(c1)[C@@]13CCCC[C@H]1[C@@H](C2)N(CC1CC1)CC3 | 0.41 | 0.93 | 32 | 80 | 2 | – | 30 | 90 | 90 | 100 | 4.9 | – | –
11 | Oc1ccc2c(c1)[C@@]13CCCC[C@H]1[C@@H](C2)N(CCCN1CC[C@]24CCCC[C@H]2[C@H]1Cc1ccc(O)cc14)CC3 | 24 | 48 | 600 | 25 | 2 | – | – | – | – | – | – | – | –
12 | Oc1ccc2c(c1)[C@@]13CCCC[C@H]1[C@@H](C2)N(CC1CC1)CC3 | – | – | – | – | – | – | – | – | – | 50 | – | – | –
13 | O=C(CCCCCCCCC(=O)Oc1ccc2c(c1)[C@@]13CCCC[C@H]1[C@@H](C2)N(CC1CCC1)CC3)Oc1ccc2c(c1)[C@@]13CCCC[C@H]1[C@@H](C2)N(CC1CCC1)CC3 | 0.049 | 0.09 | 4.2 | 90 | 2 | – | 50 | 60 | 16 | 60 | 0.85 | 1.3 | inactive
14 | O=C(Oc1ccc2c(c1)[C@@]13CCCC[C@H]1[C@@H](C2)N(CC1CCC1)CC3)c1ccc(C(=O)Oc2ccc3c(c2)[C@@]24CCCC[C@H]2[C@@H](C3)N(CC2CCC2)CC4)cc1 | 4.2 | 4.7 | 400 | 100 | 1 | – | – | – | – | – | – | – | –
15 | CN1CC[C@]23CCCC[C@H]2[C@H]1Cc1ccc(O)cc13 [LEVORPHANOL] | 2.3 | – | – | – | – | – | – | – | – | – | – | – | –
16 | O=C(CCC(=O)Oc1ccc2c(c1)[C@@]13CCCC[C@H]1[C@@H](C2)N(CC1CCC1)CC3)Oc1ccc2c(c1)[C@@]13CCCC[C@H]1[C@@H](C2)N(CC1CCC1)CC3 | 0.076 | 0.16 | 9.4 | 120 | 2 | – | 50 | 70 | 170 | 50 | 4.5 | 7.4 | inactive
17 | Oc1ccc2c(c1)[C@@]13CCCC[C@H]1[C@@H](C2)N(CC1CCC1)CC3 [BUTORPHAN] | 0.079 | – | – | – | – | – | – | – | – | – | 1.3 | – | –
18 | O=C(Oc1ccc2c(c1)[C@@]13CCCC[C@H]1[C@@H](C2)N(CC1CCC1)CC3)[C@H]1C[C@H]1C(=O)Oc1ccc2c(c1)[C@@]13CCCC[C@H]1[C@@H](C2)N(CC1CCC1)CC3 | 0.17 | 0.28 | 16 | 90 | 2 | – | – | – | – | – | – | – | –
19 | c1cc2c(cc1OCCCCCCCCCCOc1ccc3c(c1)[C@@]14CCCC[C@H]1[C@@H](C3)N(CC1CCC1)CC4)[C@@]13CCCC[C@H]1[C@@H](C2)N(CC1CCC1)CC3 | 120 | 66 | 2500 | 20 | 0.5 | – | – | – | – | – | – | – | –
